According to PMC3248997 (Bioorganic & medicinal chemistry, 2011):
Where two headings read alike, the source gives them in different places.

What was measured:
[1] = intracerebroventricular injection of 10 nmol; cited from earlier work
[2] = system: COX activity (PGE2 and 6-keto-PGF1α formation) in brain homogenates; test: Inhibition of COX activity in tissue extract; format: biochemical, C57BL/6 mice
How it was run: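 C57BL/6 mouse brain homogenate prepared on ice in 50 mM Tris pH 7.4 with 1 mM phenol and protease inhibitors. 20 µg homogenate preincubated with test compound or vehicle. 150 µM arachidonic acid added at 37°C. Stopped after 5 min by acidifying to pH 2.5 with formic acid and chilling. Prostanoids extracted with ethyl acetate/hexane (7:1). PGE2 and 6-keto-PGF1α quantified by GC-MS/MS.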

[3] = in vivo
[4] = system: PGE2 formation in brain tissue from COX-1−/− mice; format: biochemical; settings: 0.8 µM; brain tissue from LPS stimulated COX-1−/− mice
[5] = system: COX-2 in murine macrophages; settings: unclear which pyrazolone(s) were added; cited from earlier work
[6] = cited from earlier work
[7] = system: COX-2 in primary human leukocytes; settings: unclear which pyrazolone(s) were added; cited from earlier work
[8] = cited from earlier work; remark: listed apart in the source

Q: For CCCCC/C=C\C/C=C\C/C=C\C/C=C\CCCC(=O)Nc1ccc(O)cc1 [AM404, N-arachidonoylaminophenol], which antinociception [1] is on record?
A: Antinociception was observed

Q: With CCCCC/C=C\C/C=C\C/C=C\C/C=C\CCCC(=O)Nc1c(C)n(C)n(-c2ccccc2)c1=O [compound 6, (5Z,8Z,11Z,14Z)-Icosa-5,8,11,14-tetraenoic acid (1,5-dimethyl-3-oxo-2-phenyl-2,3-dihydro-1H-pyrazol-4-yl)-amide] as the molecule, how does the “effect on PGE2 formation” value ([2]; brain homogenates, concentration range 100 nM to 100 µM) read?
A: no effect

Q: And the “amount in mouse brain cell homogenates” value ([3]; C57BL/6, mouse)?
A: 39 pg/sample

Q: What about the “formation in brain of FAAH−/− mice as compared to wild type mice” value ([3]; FAAH−/− knockout compared with wild type (C57BL/6), mouse, 5 days) of the same molecule?
A: about 6%

Q: For CCCCC/C=C\C/C=C\C/C=C\C/C=C\CCCC(=O)N(C)c1c(C)n(C)n(-c2ccccc2)c1=O [compound 5, (5Z,8Z,11Z,14Z)-Icosa-5,8,11,14-tetraenoic acid (1,5-dimethyl-3-oxo-2-phenyl-2,3-dihydro-1H-pyrazol-4-yl)-methyl-amide], which “formation of PGE2” value [4] is on record?
A: did not observe any formation of PGE2

Q: And the “lowering of IC50 by the FAAH inhibitor URB532” value ([2]; inhibition of PGE2 formation in mouse brain homogenates)?
A: more than 200 fold

Q: And the “formation in brain of FAAH−/− mice as compared to wild type mice” value (dipyrone for 5 days)?
A: less than 2%

Q: What about the “amount in mouse brain cell homogenates” value (representative chromatogram, Figure 9 B) of the same molecule?
A: 2.4 pg/sample

Q: Which results are given for Cc1c(N(C)CS(=O)(=O)[O-])c(=O)n(-c2ccccc2)n1C.[Na+] [compound 1, sodium N-(2,3-dimethyl-5-oxo-1-phenyl-3-pyrazolin-4-yl)-N-methylaminomethanesulphonate]?
A: activity against COX-2 [5]: approximately 12 µg ml^−1; time detectable in the serum ([6]; following intravenous administration): about 15 min; detectability in the serum after oral intake ([6]; oral intake): not detectable; activity against COX-2 [7]: ~21 µg/mL

Q: Which “concentration in the cerebrospinal fluid” value [8] does the source give for CNc1c(C)n(C)n(-c2ccccc2)c1=O [compound 2, 4-methylaminoantipyrine] here?
A: 5 to 30 µg/mL

Q: And the bioavailability ([6]; after oral administration of dipyrone)?
A: 85%

Q: What about the “average elimination half-life (t1/2)” value [6] of the same molecule?
A: 2.6 to 3.5 h

Q: And the tmax ([6]; time to maximal systemic concentrations)?
A: 1.2 to 2.0 h

Q: For Cc1c(N)c(=O)n(-c2ccccc2)n1C [compound 3, 4-aminoantipyrine], which “concentration in the cerebrospinal fluid” value [8] is on record?
A: 1 to 7 µg/mL
